Screening results from PubChem BioAssay.
In the library only some 2.6% were active in any assay of this set; here they are far more common.
Vif inh = blocks HIV Vif function; HEK293T cells, Vif self-association by quenched fluorescence, imaging, 24 h; inhibition, % at 7.49 µM; actives 0.35% (n = 340,000); in the data active = inhibition above about 50%, passing the limit was not always enough
rRNA inh HTS = inhibitors of bacterial rRNA selective over humanized ribosomes; GFP signal change (wild-type ribosome), % (concentration not given with the values); actives 1.6% (n = 350,000); E. coli WT GFP vs humanized-ribosome RFP mutants, fluorescence, 24 h; stronger effect = lower value; DMSO median 0, no signal -100;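 active = significant combined selectivity score with lowered wild-type GFP, culture density cut under 30%, mutant RFP and density less affected; inactive = any of these conditions unmet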
FN deposit inh = fibronectin deposition inhibition. AH1F fibroblasts, Alexa488-fibronectin deposition fluorescence, overnight. inhibition, % at 12.6 µM. actives 0.086% (n = 350,000). AID 743247;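 active = mean inhibition across replicates of 30% or more, regardless of how many single replicates reach that level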
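Material – AH1F fibroblast monolayer, labelled fibronectin deposition · Reagent – labelled fibronectin 24 nM · Timing – 1 h adhesion, overnight exposure · Measured by – fluorescence at 485 nm excitation, 525 nm emission · Read-out – inhibition of fibronectin deposition signal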
miR122 inh = inhibitors of miR-122 in Huh7 cells; Huh7 miR-122 Renilla luciferase sensor, 48 h; neutral wells = 0, positive control = 100; actives 0.3% (n = 340,000); activation (reporter increase), % at 12.5 µM;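 active = mean replicate activation score at least 90 and every replicate individually at or above 90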;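 also: higher luciferase means less miR-122 activity so hits act as miR-122 inhibitors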
Env fusion inh = HIV envelope-mediated fusion inhibition | inhibition, % at 12.3 µM | actives 1.1% (n = 360,000) | AID 651610 | HeLa-JRFL Env/CEM21 cell fusion, luciferase;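 active = mean replicate inhibition score of at least 50 and every replicate individually at or above 50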
S100A4 inh HTS = S100A4-myosin IIA interaction inhibition | P26447 | S100A4/TAMRA-MyoIIA peptide fluorescence polarization | inhibition, % at 10.7 µM | actives 0.14% (n = 360,000);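 active = mean inhibition of at least 70% across replicates, with every replicate also reaching that level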
Target sequence (P26447 whole entry, looked up): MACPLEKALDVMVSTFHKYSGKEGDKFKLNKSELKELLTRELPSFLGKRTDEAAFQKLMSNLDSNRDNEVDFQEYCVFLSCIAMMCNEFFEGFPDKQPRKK
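assay system = human S100A4 monomer with TAMRA-labelled myosin IIA peptide | also added = labelled myosin peptide probe, 5 nM | incubation = 5 min between mix addition and reading | control set = DMSO and TFP controls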
Each line names hits and unclear results; the compound was inactive in the other large screens; [ ] = remark or other dose.

O=C(C[C@@H]1C[C@H]2c3cc(NC(=O)Nc4ccccc4F)ccc3O[C@H]2[C@@H](CO)O1)NCc1ccc2c(c1)OCO2	none (no result: Vif inh, FN deposit inh, miR122 inh, Env fusion inh, S100A4 inh HTS)
O=C(C[C@@H]1C[C@H]2c3cc(NC(=O)C4CCOCC4)ccc3O[C@H]2[C@H](CO)O1)NCc1ccccc1F	Env fusion inh 87.1[16.7 µM] (no result: Vif inh)
CC(NCC(O)COCCC12CC3CC(CC(C3)C1)C2)c1ccccc1 (stereo not given)	Env fusion inh 73 (no result: miR122 inh)
COC(=O)c1scc(S(=O)(=O)C(C)C)c1N/N=C(\C#N)C(=O)c1ccc(Cl)cc1	rRNA inh HTS -43 (no result: miR122 inh)
CNC[C@H]1Oc2ccc(NC(=O)Nc3c(C)noc3C)cc2C(=O)N([C@H](C)CO)C[C@H]1C	none (no result: Vif inh)
COc1ccc(CNC(=O)CN(Cc2ccc(Cl)cc2)S(=O)(=O)c2ccccc2)cc1	Env fusion inh 59 (no result: rRNA inh HTS, S100A4 inh HTS)
CC(c1ccon1)N(C)C(=O)c1ccc2nc(Cc3cccc(Cl)c3)oc2c1 (stereo not given)	rRNA inh HTS -28
O=C1CCCCC1Nc1ccc(Cl)cc1 (stereo not given)	none (no result: FN deposit inh, miR122 inh)
CNC[C@@H]1Oc2ccc(NS(=O)(=O)c3ccc(OC)cc3)cc2CC(=O)N([C@H](C)CO)C[C@H]1C	none (no result: Vif inh, FN deposit inh)
CC(=O)Nc1cccc2c1O[C@@H](CN(C)C(=O)NC(C)C)[C@H](C)CN(C)C2=O	none (no result: Vif inh, miR122 inh, Env fusion inh, S100A4 inh HTS)
Cc1cc(C(=O)N/N=C/C=C/c2ccccc2)c(C)o1	rRNA inh HTS -24.8 (no result: miR122 inh)
O=C1/C(=C/c2ccc(O)cc2)SC(=S)N1CC1CCCO1 (stereo not given)	rRNA inh HTS -24 (no result: miR122 inh)
CCN(CC(O)CON=C1c2ccccc2-c2ccccc21)S(=O)(=O)c1ccc(C)cc1 (stereo not given)	Env fusion inh 79 (no result: rRNA inh HTS, S100A4 inh HTS)
COCC(=O)N(C)C[C@H]1Oc2ncc(Br)cc2C(=O)N([C@H](C)CO)C[C@H]1C	Env fusion inh 80[16.7 µM] (no result: Vif inh, FN deposit inh)
C[C@H]1CN([C@@H](C)CO)C(=O)c2cccc(NC(=O)c3ccncc3)c2O[C@H]1CN(C)S(C)(=O)=O	none (no result: Vif inh, FN deposit inh, Env fusion inh)
CN1[C@@H]2c3ccc(/C=C/c4ccccc4)c(=O)n3C[C@@H]2[C@@H](CO)[C@@H]1C(=O)NC1CCCC1	none (no result: Vif inh, FN deposit inh, miR122 inh, Env fusion inh)
O=C(CC1CC1)Nc1ccc2c(c1)[C@@H]1C[C@@H](CC(=O)N3CCc4ccccc4C3)O[C@@H](CO)[C@@H]1O2	none (no result: Vif inh, Env fusion inh)
CCC(=O)N1CCc2cc(Br)cc(S(=O)(=O)N(C)c3ccc(OC)cc3OC)c21	rRNA inh HTS -30
COc1ccccc1CNC(=O)C[C@H]1C[C@H]2c3cc(N(C)C)ccc3O[C@H]2[C@@H](CO)O1	none (no result: Vif inh)
Cc1ccc(/C=C2\SC(=S)N(CCCC(=O)Nc3ccc(O)cc3)C2=O)cc1	Env fusion inh 64
O=C(N[C@H]1CC[C@H](CCNS(=O)(=O)c2ccccc2Cl)O[C@H]1CO)c1ccccc1	none (no result: Vif inh, FN deposit inh, miR122 inh)
C/C(N)=C(/C#N)C(=O)CSc1nc2ccccc2c(=O)n1Cc1ccc(F)cc1	Env fusion inh 67
Cn1cnc(S(=O)(=O)N[C@H]2C=C[C@H](CC(=O)NCC3CC3)O[C@H]2CO)c1	none (no result: Vif inh)
O=C(NC1CCCCCCC1)c1ccc2c(c1)OCO2	none (no result: Vif inh, rRNA inh HTS, S100A4 inh HTS)
C[C@H](CO)N1C[C@H](C)[C@H](CN(C)Cc2ccc(F)cc2)OCc2ccccc2-c2ccccc2C1=O	Env fusion inh 57[16.7 µM] (no result: Vif inh, miR122 inh)
CCN(CC(O)CON=C1c2ccccc2-c2ccccc21)S(=O)(=O)c1ccc(Cl)cc1 (stereo not given)	Env fusion inh 77 (no result: rRNA inh HTS, FN deposit inh, miR122 inh, S100A4 inh HTS)
O=C1CSc2ccc(S(=O)(=O)NCc3ccc(F)cc3)cc2N1	none
O=C(N[C@@H]1CC[C@H](CCNS(=O)(=O)c2ccccc2Cl)O[C@H]1CO)c1ccc(F)cc1	none (no result: Vif inh, miR122 inh)
COc1cccc(NC(=O)N(C)C[C@@H]2OCc3ccccc3-c3c(n(C)c4ccccc34)C(=O)N([C@@H](C)CO)C[C@H]2C)c1	none (no result: Vif inh, miR122 inh)
Cc1cccc(NC(=O)c2ccc(-c3ccccc3[N+](=O)[O-])o2)c1	rRNA inh HTS -32 (no result: FN deposit inh, miR122 inh)
CCN(Cc1ccccc1)S(=O)(=O)c1ccc2c(c1)NC(=O)CS2	rRNA inh HTS -35
Cc1nnc2ccc(-c3ccc(NS(=O)(=O)c4ccc(F)cc4F)cc3)nn12	Vif inh 71 (no result: FN deposit inh, miR122 inh)
